In article PMC10582670 (Clinical and Translational Science, 2023):
Values joined by “and” are separate entries in the source; they are usually repeats but may differ in a detail not shown here. Equal entries are not always repeated.

Tested on: healthy volunteers
Experiment: Safety and tolerability
Format: in vivo, human
How it was run: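 Healthy volunteers aged 18–55 y, BMI 18–30 kg/m², randomised double-blind 8:2 to once-daily oral drug or placebo for up to 14 days, with follow-up visits on days 21 and 42. Treatment-emergent AEs coded with MedDRA 23.1 and graded with the WHO toxicity scale, alongside ECGs, laboratory tests and vital signs. The safety population was all subjects receiving at least one dose.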

SMILES: O=C(c1nc2n(n1)[C@H](c1ccccc1)C[C@@H]2F)C1CC1 [GDC‐8264]
- No. of TEAEs (MAD 50 mg q.d., n = 5): 10
- No. of deaths (MAD 50 mg q.d., n = 5): 0 no. of subjects (%)
- No. of subjects with at least one Related TEAE (MAD 50 mg q.d., n = 5): 3 (60.0) no. of subjects (%)
- No. of subjects with at least one Serious TEAE (MAD 50 mg q.d., n = 5): 0 no. of subjects (%)
- No. of subjects with at least one TEAE (MAD 50 mg q.d., n = 5): 3 (60.0) no. of subjects (%)
- No. of subjects withdrawn from study due to a TEAE (MAD 50 mg q.d., n = 5): 0 no. of subjects (%)
- TEAE Abdominal pain (MAD 50 mg q.d., n = 5): 0 no. of subjects (%)
- TEAE Back pain (MAD 50 mg q.d., n = 5): 0 no. of subjects (%)
- TEAE Catheter site pain (MAD 50 mg q.d., n = 5): 0 no. of subjects (%)
- TEAE Dermatitis contact (MAD 50 mg q.d., n = 5): 0 no. of subjects (%)
- TEAE Diarrhea (MAD 50 mg q.d., n = 5): 1 (20.0) no. of subjects (%)
- TEAE Dizziness (MAD 50 mg q.d., n = 5): 0 no. of subjects (%)
- TEAE Dyspepsia (MAD 50 mg q.d., n = 5): 1 (20.0) no. of subjects (%)
- TEAE Gastrointestinal sounds abnormal (MAD 50 mg q.d., n = 5): 0 no. of subjects (%)
- TEAE Gingivitis (MAD 50 mg q.d., n = 5): 0 no. of subjects (%)
- TEAE Headache (MAD 50 mg q.d., n = 5): 0 no. of subjects (%)
- TEAE Medical device site dermatitis (MAD 50 mg q.d., n = 5): 0 no. of subjects (%)
- TEAE Myalgia (MAD 50 mg q.d., n = 5): 0 no. of subjects (%)
- TEAE Nausea (MAD 50 mg q.d., n = 5): 0 no. of subjects (%)
- TEAE Presyncope (MAD 50 mg q.d., n = 5): 0 no. of subjects (%)
- TEAE Somnolence (MAD 50 mg q.d., n = 5): 0 no. of subjects (%)
- No. of TEAEs (MAD 100 mg q.d., n = 7): 32
- No. of deaths (MAD 100 mg q.d., n = 7): 0 no. of subjects (%)
- No. of subjects with at least one Related TEAE (MAD 100 mg q.d., n = 7): 5 (71.4) no. of subjects (%)
- No. of subjects with at least one Serious TEAE (MAD 100 mg q.d., n = 7): 0 no. of subjects (%)
- No. of subjects with at least one TEAE (MAD 100 mg q.d., n = 7): 7 (100) no. of subjects (%)
- No. of subjects withdrawn from study due to a TEAE (MAD 100 mg q.d., n = 7): 0 no. of subjects (%)
- TEAE Abdominal pain (MAD 100 mg q.d., n = 7): 2 (28.6) no. of subjects (%)
- TEAE Back pain (MAD 100 mg q.d., n = 7): 0 no. of subjects (%)
- TEAE Catheter site pain (MAD 100 mg q.d., n = 7): 2 (28.6) no. of subjects (%)
- TEAE Dermatitis contact (MAD 100 mg q.d., n = 7): 1 (14.3) no. of subjects (%)
- TEAE Diarrhea (MAD 100 mg q.d., n = 7): 2 (28.6) no. of subjects (%)
- TEAE Dizziness (MAD 100 mg q.d., n = 7): 2 (28.6) no. of subjects (%)
- TEAE Dyspepsia (MAD 100 mg q.d., n = 7): 0 no. of subjects (%)
- TEAE Gastrointestinal sounds abnormal (MAD 100 mg q.d., n = 7): 1 (14.3) no. of subjects (%)
- TEAE Gingivitis (MAD 100 mg q.d., n = 7): 2 (28.6) no. of subjects (%)
- TEAE Headache (MAD 100 mg q.d., n = 7): 2 (28.6) no. of subjects (%)
- TEAE Medical device site dermatitis (MAD 100 mg q.d., n = 7): 0 no. of subjects (%)
- TEAE Myalgia (MAD 100 mg q.d., n = 7): 0 no. of subjects (%)
- TEAE Nausea (MAD 100 mg q.d., n = 7): 1 (14.3) no. of subjects (%)
- TEAE Presyncope (MAD 100 mg q.d., n = 7): 1 (14.3) no. of subjects (%)
- TEAE Somnolence (MAD 100 mg q.d., n = 7): 3 (42.9) no. of subjects (%)
- No. of TEAEs (MAD All GDC-8264, n = 12): 42
- No. of deaths (MAD All GDC-8264, n = 12): 0 no. of subjects (%)
- No. of subjects with at least one Related TEAE (MAD All GDC-8264, n = 12): 8 (66.7) no. of subjects (%)
- No. of subjects with at least one Serious TEAE (MAD All GDC-8264, n = 12): 0 no. of subjects (%)
- No. of subjects with at least one TEAE (MAD All GDC-8264, n = 12): 10 no. of subjects (%) and 10 (83.3) no. of subjects (%)
- No. of subjects withdrawn from study due to a TEAE (MAD All GDC-8264, n = 12): 0 no. of subjects (%)
- TEAE Abdominal pain (MAD All GDC-8264, n = 12): 2 (16.7) no. of subjects (%)
- TEAE Back pain (MAD All GDC-8264, n = 12): 0 no. of subjects (%)
- TEAE Catheter site pain (MAD All GDC-8264, n = 12): 2 (16.7) no. of subjects (%)
- TEAE Dermatitis contact (MAD All GDC-8264, n = 12): 1 (8.3) no. of subjects (%)
- TEAE Diarrhea (MAD All GDC-8264, n = 12): 3 (25.0) no. of subjects (%)
- TEAE Dizziness (MAD All GDC-8264, n = 12): 2 (16.7) no. of subjects (%)
- TEAE Dyspepsia (MAD All GDC-8264, n = 12): 1 (8.3) no. of subjects (%)
- TEAE Gastrointestinal sounds abnormal (MAD All GDC-8264, n = 12): 1 (8.3) no. of subjects (%)
- TEAE Gingivitis (MAD All GDC-8264, n = 12): 2 (16.7) no. of subjects (%)
- TEAE Headache (MAD All GDC-8264, n = 12): 2 (16.7) no. of subjects (%)
- TEAE Medical device site dermatitis (MAD All GDC-8264, n = 12): 0 no. of subjects (%)
- TEAE Myalgia (MAD All GDC-8264, n = 12): 0 no. of subjects (%)
- TEAE Nausea (MAD All GDC-8264, n = 12): 1 (8.3) no. of subjects (%)
- TEAE Presyncope (MAD All GDC-8264, n = 12): 1 (8.3) no. of subjects (%)
- TEAE Somnolence (MAD All GDC-8264, n = 12): 3 (25.0) no. of subjects (%)
- No. of TEAEs (SAD (fasted) 5 mg, n = 6): 6
- No. of deaths (SAD (fasted) 5 mg, n = 6): 0 no. of subjects (%)
- No. of subjects with at least one Related TEAE (SAD (fasted) 5 mg, n = 6): 0 no. of subjects (%)
- No. of subjects with at least one Serious TEAE (SAD (fasted) 5 mg, n = 6): 0 no. of subjects (%)
- No. of subjects with at least one TEAE (SAD (fasted) 5 mg, n = 6): 5 (83.3) no. of subjects (%)
- No. of subjects withdrawn from study due to a TEAE (SAD (fasted) 5 mg, n = 6): 0 no. of subjects (%)
- TEAE Abdominal pain (SAD (fasted) 5 mg, n = 6): 1 (16.7) no. of subjects (%)
- TEAE Back pain (SAD (fasted) 5 mg, n = 6): 0 no. of subjects (%)
- TEAE Catheter site pain (SAD (fasted) 5 mg, n = 6): 1 (16.7) no. of subjects (%)
- TEAE Dermatitis contact (SAD (fasted) 5 mg, n = 6): 1 (16.7) no. of subjects (%)
- TEAE Diarrhea (SAD (fasted) 5 mg, n = 6): 0 no. of subjects (%)
- TEAE Dizziness (SAD (fasted) 5 mg, n = 6): 0 no. of subjects (%)
- TEAE Dyspepsia (SAD (fasted) 5 mg, n = 6): 1 (16.7) no. of subjects (%)
- TEAE Gastrointestinal sounds abnormal (SAD (fasted) 5 mg, n = 6): 0 no. of subjects (%)
- TEAE Gingivitis (SAD (fasted) 5 mg, n = 6): 0 no. of subjects (%)
- TEAE Headache (SAD (fasted) 5 mg, n = 6): 1 (16.7) no. of subjects (%)
- TEAE Medical device site dermatitis (SAD (fasted) 5 mg, n = 6): 0 no. of subjects (%)
- TEAE Myalgia (SAD (fasted) 5 mg, n = 6): 0 no. of subjects (%)
- TEAE Nausea (SAD (fasted) 5 mg, n = 6): 0 no. of subjects (%)
- TEAE Presyncope (SAD (fasted) 5 mg, n = 6): 0 no. of subjects (%)
- TEAE Somnolence (SAD (fasted) 5 mg, n = 6): 0 no. of subjects (%)
- No. of TEAEs (SAD (fasted) 25 mg, n = 6): 6
- No. of deaths (SAD (fasted) 25 mg, n = 6): 0 no. of subjects (%)
- No. of subjects with at least one Related TEAE (SAD (fasted) 25 mg, n = 6): 0 no. of subjects (%)
- No. of subjects with at least one Serious TEAE (SAD (fasted) 25 mg, n = 6): 0 no. of subjects (%)
- No. of subjects with at least one TEAE (SAD (fasted) 25 mg, n = 6): 4 (66.7) no. of subjects (%)
- No. of subjects withdrawn from study due to a TEAE (SAD (fasted) 25 mg, n = 6): 0 no. of subjects (%)
- TEAE Abdominal pain (SAD (fasted) 25 mg, n = 6): 1 (16.7) no. of subjects (%)
- TEAE Back pain (SAD (fasted) 25 mg, n = 6): 0 no. of subjects (%)
- TEAE Catheter site pain (SAD (fasted) 25 mg, n = 6): 0 no. of subjects (%)
- TEAE Dermatitis contact (SAD (fasted) 25 mg, n = 6): 0 no. of subjects (%)
- TEAE Diarrhea (SAD (fasted) 25 mg, n = 6): 0 no. of subjects (%)
- TEAE Dizziness (SAD (fasted) 25 mg, n = 6): 0 no. of subjects (%)
- TEAE Dyspepsia (SAD (fasted) 25 mg, n = 6): 0 no. of subjects (%)
- TEAE Gastrointestinal sounds abnormal (SAD (fasted) 25 mg, n = 6): 0 no. of subjects (%)
- TEAE Gingivitis (SAD (fasted) 25 mg, n = 6): 0 no. of subjects (%)
- TEAE Headache (SAD (fasted) 25 mg, n = 6): 2 (33.3) no. of subjects (%)
- TEAE Medical device site dermatitis (SAD (fasted) 25 mg, n = 6): 0 no. of subjects (%)
- TEAE Myalgia (SAD (fasted) 25 mg, n = 6): 0 no. of subjects (%)
- TEAE Nausea (SAD (fasted) 25 mg, n = 6): 0 no. of subjects (%)
- TEAE Presyncope (SAD (fasted) 25 mg, n = 6): 1 (16.7) no. of subjects (%)
- TEAE Somnolence (SAD (fasted) 25 mg, n = 6): 0 no. of subjects (%)
